Consider 16 molecules from ChEMBL document CHEMBL1151758, “Synthesis of polyfluoro ketones for selective inhibition of human phospholipase A2 enzymes” (J Med Chem, 2008).

A value given as a limit tells only on which side of the number the result lay.

Assay [1] has as its target T1, 85/88 kDa calcium-independent phospholipase A2 (Homo sapiens) (UniProt O60733).
T1 sequence (whole entry): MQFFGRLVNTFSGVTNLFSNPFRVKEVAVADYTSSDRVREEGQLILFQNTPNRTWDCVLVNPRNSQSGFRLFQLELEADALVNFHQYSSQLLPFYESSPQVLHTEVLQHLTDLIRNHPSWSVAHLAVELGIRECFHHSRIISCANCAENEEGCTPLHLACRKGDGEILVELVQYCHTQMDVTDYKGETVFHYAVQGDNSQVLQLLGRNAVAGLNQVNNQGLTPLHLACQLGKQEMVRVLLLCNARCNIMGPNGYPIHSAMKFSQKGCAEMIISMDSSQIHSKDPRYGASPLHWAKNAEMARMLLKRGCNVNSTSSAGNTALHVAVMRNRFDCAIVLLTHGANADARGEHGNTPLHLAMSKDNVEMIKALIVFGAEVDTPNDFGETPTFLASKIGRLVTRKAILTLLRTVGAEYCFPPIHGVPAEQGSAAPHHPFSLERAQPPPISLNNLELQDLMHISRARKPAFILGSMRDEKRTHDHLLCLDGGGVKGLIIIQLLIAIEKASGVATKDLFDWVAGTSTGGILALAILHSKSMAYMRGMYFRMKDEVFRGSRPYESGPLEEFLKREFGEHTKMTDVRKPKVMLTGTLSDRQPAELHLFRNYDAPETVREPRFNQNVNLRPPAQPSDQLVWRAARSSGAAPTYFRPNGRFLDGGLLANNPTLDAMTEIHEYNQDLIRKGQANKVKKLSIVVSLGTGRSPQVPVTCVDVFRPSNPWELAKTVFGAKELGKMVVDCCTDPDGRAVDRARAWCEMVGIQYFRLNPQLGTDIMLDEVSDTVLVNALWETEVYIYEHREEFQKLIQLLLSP
The experiment in a line: Inhibition of human group 6A iPLA2 by mixed micelle-based assay. In a few lines:
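Modified Dole assay. Buffer: 200 mM HEPES pH 7.0, 1 mM ATP, 2 mM DTT, 0.1 mg/ml BSA. XI(50) is the inhibitor mole fraction in the total interface causing 50% inhibition. It was estimated for compounds exceeding 90% inhibition at 0.091 mole fraction.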

The target in assay [2] is T2, Phospholipase A2 group V (Homo sapiens) (UniProt P39877).
T2 sequence (whole entry): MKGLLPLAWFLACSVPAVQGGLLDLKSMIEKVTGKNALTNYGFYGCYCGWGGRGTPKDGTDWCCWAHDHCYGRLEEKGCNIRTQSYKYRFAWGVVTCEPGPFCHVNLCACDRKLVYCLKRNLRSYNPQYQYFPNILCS
The experiment in a line: Inhibition of human group 5 sPLA2 at 0.091 mol fraction by mixed micelle-based assay. In a few lines:
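Modified Dole assay. Inhibitor present at 0.091 mole fraction of the total substrate interface; percent inhibition recorded.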

Assay [3] has as its target T1, 85/88 kDa calcium-independent phospholipase A2 (Homo sapiens). The experiment in a line: Inhibition of human group 6A iPLA2 at 0.091 mol fraction by mixed micelle-based assay. In a few lines: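 Modified Dole assay. Buffer: 200 mM HEPES pH 7.0, 1 mM ATP, 2 mM DTT, 0.1 mg/ml BSA. Percent inhibition read with inhibitor at 0.091 mole fraction of the total substrate interface.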

In assay [4] the target is T3, Cytosolic phospholipase A2 (Homo sapiens) (UniProt P47712).
T3 sequence (whole entry): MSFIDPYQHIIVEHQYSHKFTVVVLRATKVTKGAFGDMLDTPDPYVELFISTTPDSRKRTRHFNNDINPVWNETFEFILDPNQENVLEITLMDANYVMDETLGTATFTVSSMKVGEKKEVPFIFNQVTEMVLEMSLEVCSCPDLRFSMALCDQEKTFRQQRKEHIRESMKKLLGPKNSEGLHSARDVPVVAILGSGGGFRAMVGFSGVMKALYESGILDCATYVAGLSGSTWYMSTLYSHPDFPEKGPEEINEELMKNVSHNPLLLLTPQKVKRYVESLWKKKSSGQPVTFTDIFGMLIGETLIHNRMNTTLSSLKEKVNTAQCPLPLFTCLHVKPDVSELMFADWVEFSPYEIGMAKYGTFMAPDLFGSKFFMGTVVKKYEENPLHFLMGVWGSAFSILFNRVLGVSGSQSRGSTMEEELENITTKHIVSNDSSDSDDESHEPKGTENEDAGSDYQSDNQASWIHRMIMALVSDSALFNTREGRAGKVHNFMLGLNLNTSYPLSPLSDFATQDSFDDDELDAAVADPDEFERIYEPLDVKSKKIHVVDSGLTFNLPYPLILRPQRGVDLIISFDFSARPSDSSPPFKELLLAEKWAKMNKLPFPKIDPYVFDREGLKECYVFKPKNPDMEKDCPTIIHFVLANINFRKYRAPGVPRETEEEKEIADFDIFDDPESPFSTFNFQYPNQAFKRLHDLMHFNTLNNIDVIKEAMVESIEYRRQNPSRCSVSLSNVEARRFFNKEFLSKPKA
The experiment in a line: Inhibition of human group 4A cPLA2 at 0.091 mol fraction by mixed micelle-based assay. A digest of the protocol:
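Modified Dole assay, radiolabel release. Buffer: 100 mM HEPES pH 7.5, 90 μM CaCl2, 2 mM DTT, 0.1 mg/ml BSA. Percent inhibition measured with inhibitor at 0.091 mole fraction of the total substrate interface.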

The target in assay [5] is T3, Cytosolic phospholipase A2 (Homo sapiens). The experiment in a line: Inhibition of human group 4A cPLA2 by mixed micelle-based assay. In a few lines: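 Buffer: 100 mM HEPES pH 7.5, 90 μM CaCl2, 2 mM DTT, 0.1 mg/ml BSA. XI(50) is the inhibitor mole fraction in the total substrate interface that gives 50% inhibition. It was estimated for compounds giving >90% inhibition at 0.091 mole fraction.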

In assay [6] the target is T2, Phospholipase A2 group V (Homo sapiens). The experiment in a line: Inhibition of human group 5 sPLA2 by mixed micelle-based assay. A digest of the protocol:
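Modified Dole assay. XI(50) is the inhibitor mole fraction of the total interface that halves activity. It was estimated only where inhibition at 0.091 mole fraction exceeded 90%.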

For the molecule `O=C(CCCCCc1ccccc1)C(F)(F)F`, in assay [1], the XI50 was found to be 0.0025. The inhibition in assay [2] is 48%; in assay [3], 96%; in assay [4], 62%.

Consider `CCCCCCCCCCCCCCCC(=O)C(F)(F)C(F)(F)F`, for which the figures for the inhibition in assay [2], in assay [3] and in assay [4] were 43%, 50% and under 25%, respectively.

As to `CCCCCCCCCCCCCCCC(=O)C(F)(F)F`, the results for the XI50 in assay [1] and in assay [5] were 0.0195 and 0.0223, respectively. Also, the inhibition in assay [2] was 79%; in assay [3] it was 92%; in assay [4] it was 96%.

`CCCCCCOc1ccc(CCC(=O)C(F)(F)C(F)(F)F)cc1`: in assay [1], the XI50 was 0.0075. The results for the inhibition in assay [2], in assay [3] and in assay [4] were 86%, 95% and 73%, respectively.

As for `O=C(CCCCc1ccccc1)C(F)(F)C(F)(F)F`, in assay [1], the XI50 turned out to be 0.0073. The inhibition in assay [2] is 28%; in assay [3], 98%; in assay [4], under 25%.

As for `OC(O)(C(F)(F)F)C(F)(F)CCCc1ccccc1`, the inhibition worked out at 59% in assay [2], 49% in assay [3] and 27% in assay [4].

For `CCCCCCOc1ccc(CCC(=O)C(F)(F)F)cc1`, the XI50 in assay [1] came to 0.0328; in assay [5], 0.0199. For the same molecule, the values for the inhibition in assay [2], in assay [3] and in assay [4] were 82%, 85% and 91%, respectively.

On to `CCCCCCOc1ccc(CCCCC(=O)C(F)(F)F)cc1`, for which the XI50 in assay [1] came to 0.0169; in assay [5], 0.0098. Besides, the inhibition in assay [2] is 86%; in assay [3], 91%; in assay [4], 92%.

For the molecule `O=C(CCCCc1ccccc1)C(F)(F)F`, the XI50 in assay [1] is 0.0096. The results for the inhibition in assay [2], in assay [3] and in assay [4] were under 25%, 96% and 38%, respectively.

As to `CCCCCCCCCCOc1ccc(CCCCC(=O)C(F)(F)F)cc1`, the XI50 in assay [1] was 0.0166; in assay [5] it was 0.0116. Further, the inhibition is 84% in assay [2], 94% in assay [3] and 95% in assay [4].

As to `O=C(CCc1ccc(OCc2ccccc2)cc1)C(F)(F)F`, the inhibition in assay [2] is 49%; in assay [3], 71%; in assay [4], 88%.

In the case of `O=C(CCCCCCc1ccccc1)C(F)(F)F`, in assay [1], the XI50 stood at 0.0018. Moreover, the inhibition is 53% in assay [2], 99% in assay [3] and 68% in assay [4].

On to `O=C(CCCCCCc1ccccc1)C(F)(F)C(F)(F)F`, for which the XI50 in assay [1] was found to be 0.0065. The results for the inhibition in assay [2], in assay [3] and in assay [4] were 75%, 98% and 65%, respectively.

Take `O=C(CCCCCc1ccccc1)C(F)(F)C(F)(F)F`: the XI50 in assay [1] is 0.0065. Besides, the inhibition came to 46% in assay [2], 98% in assay [3] and 56% in assay [4].

For `CCCCCCCCCCOc1ccc(CCC(=O)C(F)(F)F)cc1`, the XI50 in assay [1] came out at 0.0208; in assay [5] it was 0.0156. The inhibition was 80% in assay [2], 94% in assay [3] and 96% in assay [4].

For the molecule `CCCCCCCCCCCCCCC(F)C(=O)C(F)(F)F` (stereo not drawn), the values for the XI50 in assay [1], in assay [6] and in assay [5] were 0.0011, 0.0236 and 0.0167, respectively. The inhibition in assay [2] turned out to be 86%; in assay [3], 93%; in assay [4], 94%.

As a reminder, the inhibition is how much of the control response was suppressed.
